Shown are actives, neighbours in structure and some others; about 4.9% of the full set was active somewhere.
Lipid droplet: hepatic lipid droplet formation modulation. AML12 mouse hepatocytes, oleate lipid droplets, BODIPY imaging. inhibition, % at 6.5 µM. 0.4% of 240,000 active. AID 1656;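 active = lipid droplet intensity inhibited by at least 50%, with more than 500 cells counted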
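Technique: fluorescence imaging, 20x objective, two fields per well / Assay system: AML12 hepatocytes (mouse) / Measure: % inhibition of lipid droplet signal / Doses: 6.5 µM single-point dosing / Incubation: overnight exposure / Reagent: 100 µM oleic acid challenge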
HSF1 inhib: HSF1 inhibition; NIH3T3-HGL HSE-luciferase, MG132-induced, luminescence 8 h; active compounds read low; activity change, negative = inhibition, % at 7.5 µM (by protocol); 0.77% of 300,000 active;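 active = more than half of replicate wells show activity change below -50%, luminescence cut by over half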;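 also: luciferase reports HSF-1 transcriptional activity via heat shock element; 0% = median of DMSO wells and -100% = zero luminescence signal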
CHT inh: inhibits the human high affinity choline transporter; Q9GZV3; CHT-expressing cells, membrane potential dye, choline response; active compounds read low; B-score at 10 µM; 0.86% of 310,000 active;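 active = B-score over 3 SD under the library average, and starting fluorescence ratio not unusually high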;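 also: choline stimulus applied at its EC90 after an EC20 pre-addition; B-score computed on integrated fluorescence ratio after choline addition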
CHT PAM: human CHT allosteric activation; CHT-expressing cells, membrane potential dye, choline EC20; active compounds read high; LV-AA mutant CHT in HEK293 cells; AID 488977; B-score at 10 µM; 0.49% of 310,000 active;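 active = initial fluorescence not abnormally high and integrated response B-score, plate-corrected, over 3 SD above library mean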
PHOSPHO1 block: blocks human PHOSPHO1 phosphatase activity | Q8TCT1 | inhibition, % at 13.3 µM | recombinant PHOSPHO1, absorbance phosphatase assay | 1.1% of 290,000 active; in the data active = inhibition above about 60%
Target sequence (Q8TCT1 whole entry, looked up): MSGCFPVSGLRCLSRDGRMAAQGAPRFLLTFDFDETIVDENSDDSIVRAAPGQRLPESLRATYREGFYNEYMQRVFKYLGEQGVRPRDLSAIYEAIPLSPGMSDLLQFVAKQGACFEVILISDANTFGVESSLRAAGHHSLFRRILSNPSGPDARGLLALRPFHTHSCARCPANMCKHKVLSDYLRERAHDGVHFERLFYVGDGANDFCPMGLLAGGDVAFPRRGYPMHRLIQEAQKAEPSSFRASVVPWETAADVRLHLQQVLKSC
HSF-1 act: increases HSF-1 driven luciferase reporter signal. NIH3T3-HGL HSF-1 luciferase reporter, MG132, 8 h; 100% = twice DMSO control signal. activation, % at 9 µM. 1.7% of 300,000 active. AID 504408;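 active = mean replicate activation of at least 50% with a set share of replicates each reaching 50%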;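 also: 0% = median of the neutral control wells and 100% = twice that signal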
* = called active by the depositor.

Cc1ccc(NC(=S)N(Cc2ccc(Cl)cc2)Cc2ccc(C(=O)O)cc2)cc1Cl was read as Lipid droplet 7.8, HSF1 inhib 52.3, CHT inh inactive, CHT PAM inactive, PHOSPHO1 block 14.5 and HSF-1 act 73.9*.
For CC(=O)c1ccc(OCc2cc(C(=O)N(C)C(C)c3nccs3)no2)cc1 (configuration not stated) the results were Lipid droplet 3.6, HSF1 inhib 46.9, PHOSPHO1 block 21.8 and HSF-1 act 84.5*.
Clc1ccccc1-c1ncc2ccccn12 was read as Lipid droplet 4.7, HSF1 inhib 128.9, CHT inh inactive, CHT PAM inactive, PHOSPHO1 block 60.9* and HSF-1 act 168.5*.
COc1ccc(S(=O)(=O)NCCN2CCNC2=O)cc1OC was read as Lipid droplet 10.8, HSF1 inhib -1.7, CHT inh inactive, CHT PAM inactive, PHOSPHO1 block 37.7 and HSF-1 act -13.9.
COC(=O)c1ccc(CC(=O)c2ccc(O)cc2O)o1 was read as HSF1 inhib -11.1, CHT inh inactive, CHT PAM inactive, PHOSPHO1 block 63.7* and HSF-1 act -7.1.
`Cc1cccc(NC(=O)CCNS(=O)(=O)c2cccc3nsnc23)c1` gave Lipid droplet -10.8, HSF1 inhib -2.0, CHT inh inactive, CHT PAM inactive, PHOSPHO1 block -5.7 and HSF-1 act -5.1.
Screening CC1CCN(C2=NC(=O)/C(=C/c3ccccc3F)S2)CC1 returned Lipid droplet -10.7, HSF1 inhib -68.5*, CHT inh inactive, CHT PAM inactive, PHOSPHO1 block 19.9 and HSF-1 act -74.2.
For Cn1c(=O)n(C)c2cc(N3CCCC3)c(NC(=O)c3cccc(F)c3)cc21 the results were Lipid droplet -2.3, HSF1 inhib 1.5, CHT inh inactive, CHT PAM inactive, PHOSPHO1 block 34.4 and HSF-1 act -3.7.
Screening COc1ccc(CCNC(=S)Nc2ccc(S(=O)(=O)Nc3ncccn3)cc2)cc1OC returned Lipid droplet -8.3, HSF1 inhib -2.1, CHT inh inactive, CHT PAM inactive, PHOSPHO1 block 67.2* and HSF-1 act 6.4.
Screening Cc1nc2ccc(NS(=O)(=O)c3ccc4c(c3)OCCO4)cc2s1 returned Lipid droplet -41.2, HSF1 inhib 3.8, CHT inh inactive, CHT PAM inactive, PHOSPHO1 block -8.3 and HSF-1 act 1.0.
For CCOC(=O)C1CCN(c2nc(-c3ccccc3)nc3c2oc2ccccc23)CC1 the results were Lipid droplet 5.4, CHT inh inactive, CHT PAM inactive and PHOSPHO1 block 20.0.
C=CCN(CC(O)c1cccc([N+](=O)[O-])c1)C(C)CCc1ccccc1 (configuration not stated) was read as Lipid droplet 7.1, HSF1 inhib -77.9*, CHT inh inactive, CHT PAM inactive, PHOSPHO1 block 15.9 and HSF-1 act -83.3.
Screening O=C(/C=C/c1cnc2ccccc2n1)NC12CC3CC(CC(C3)C1)C2 returned Lipid droplet -31.9, HSF1 inhib -71.3*, CHT inh inactive, CHT PAM inactive, PHOSPHO1 block 4.1 and HSF-1 act -75.9.
COc1ccc(C(=O)/C=C/c2ccccc2)c(OC)c1 was read as Lipid droplet -1.4, HSF1 inhib 34.1, CHT inh inactive, CHT PAM inactive, PHOSPHO1 block 31.7 and HSF-1 act 62.3*.
`O=C(O)[C@@H](O)c1ccccc1` gave Lipid droplet 6.4, HSF1 inhib -3.0, CHT inh inactive, CHT PAM inactive, PHOSPHO1 block 7.8 and HSF-1 act -17.0.
For N#Cc1ccc(OCCN2CCc3ccccc3C2)cc1 the results were HSF1 inhib 37.0, CHT inh inactive, CHT PAM inactive and HSF-1 act 84.6*.
Screening CCCNC(=O)[C@H](Cc1c[nH]c2ccccc12)NC(=O)c1ccccc1Cl returned Lipid droplet 16.1, HSF1 inhib 10.7, CHT inh inactive, CHT PAM inactive, PHOSPHO1 block 1.8 and HSF-1 act 3.6.
`COc1ccc(C(=O)/C=C/c2ccc(OC)c(Cn3nnc4ccccc43)c2)cc1` gave Lipid droplet -14.9, HSF1 inhib 43.6, CHT inh inactive, CHT PAM inactive, PHOSPHO1 block -8.5 and HSF-1 act 79.8*.
Screening N#CC1CCN(C(=O)c2ccc3c(Cl)c4c(nc3c2)CCCC4)CC1 returned Lipid droplet -31.3, HSF1 inhib 15.4, CHT inh inactive, CHT PAM inactive, PHOSPHO1 block 11.9 and HSF-1 act 21.2.
`c1ccc(OCc2nnc3sc(C4COc5ccccc5O4)nn23)cc1` (configuration not stated) gave HSF1 inhib 0.7, CHT inh inactive, CHT PAM inactive, PHOSPHO1 block 80.3* and HSF-1 act -1.9.
For Cc1ccc(-c2cc(C(=O)NCCCN3CCOCC3)no2)cc1 the results were Lipid droplet 19.1, HSF1 inhib -76.0*, CHT inh inactive, CHT PAM inactive, PHOSPHO1 block -7.9 and HSF-1 act -79.4.
`Cc1ccc2c(COC(=O)c3ccc(NC(=O)CC#N)cc3)cc(=O)oc2c1C` gave Lipid droplet -20.1, HSF1 inhib 18.5, CHT inh inactive, CHT PAM inactive, PHOSPHO1 block 6.5 and HSF-1 act 55.7*.
For O=[N+]([O-])c1cc(-c2n[nH]c(-c3ccccc3)n2)cc([N+](=O)[O-])c1 the results were HSF1 inhib 4.0, CHT inh inactive, CHT PAM inactive, PHOSPHO1 block -6.6 and HSF-1 act -9.6.
`COCC(C)NC(=O)c1ccc2nc(-c3ccccc3)c(-c3ccccc3)nc2c1` (configuration not stated) gave Lipid droplet -0.2, HSF1 inhib -81.3*, CHT inh inactive, CHT PAM inactive and HSF-1 act -85.5.
For COCCNC(=O)C(OC(=O)c1cccs1)c1ccccc1 (configuration not stated) the results were HSF1 inhib -54.7*, CHT inh inactive, CHT PAM inactive, PHOSPHO1 block -8.5 and HSF-1 act -63.1.
Screening O=C(CN1C(=O)CSCC1=O)NCc1ccc(F)cc1 returned Lipid droplet 4.0, HSF1 inhib -7.0, CHT inh inactive, CHT PAM inactive, PHOSPHO1 block -5.8 and HSF-1 act 14.7.
N#Cc1cnc2ncnn2c1-c1ccccc1 was read as Lipid droplet -19.8, HSF1 inhib -2.0, CHT inh inactive, CHT PAM inactive, PHOSPHO1 block 9.4 and HSF-1 act 2.3.

Assay outcomes (PubChem BioAssay)
